Experimental data reported in ChEMBL document CHEMBL1138746, “Indolebutylamines as selective 5-HT(1A) agonists” (J Med Chem, 2004).

What was measured:
[1] = biological target: T1, Adrenergic receptor alpha-2 (Homo sapiens, UniProt P08913+P18825+P18089); experiment: Inhibition of Alpha-2 adrenergic receptor; format: protein assay
T1 sequence (P08913 whole entry): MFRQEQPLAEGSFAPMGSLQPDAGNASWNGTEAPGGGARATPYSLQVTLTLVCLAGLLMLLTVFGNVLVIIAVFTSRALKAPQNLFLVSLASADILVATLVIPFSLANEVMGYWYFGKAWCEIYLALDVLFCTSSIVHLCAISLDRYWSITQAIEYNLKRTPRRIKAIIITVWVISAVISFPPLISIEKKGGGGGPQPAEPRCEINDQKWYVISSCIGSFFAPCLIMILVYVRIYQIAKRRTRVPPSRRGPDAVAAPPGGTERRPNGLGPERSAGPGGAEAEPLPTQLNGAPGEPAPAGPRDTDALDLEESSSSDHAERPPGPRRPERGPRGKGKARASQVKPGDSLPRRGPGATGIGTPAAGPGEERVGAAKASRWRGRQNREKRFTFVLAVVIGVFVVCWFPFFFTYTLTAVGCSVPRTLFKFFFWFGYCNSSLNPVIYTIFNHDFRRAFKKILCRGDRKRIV
T1 sequence (P18825 whole entry): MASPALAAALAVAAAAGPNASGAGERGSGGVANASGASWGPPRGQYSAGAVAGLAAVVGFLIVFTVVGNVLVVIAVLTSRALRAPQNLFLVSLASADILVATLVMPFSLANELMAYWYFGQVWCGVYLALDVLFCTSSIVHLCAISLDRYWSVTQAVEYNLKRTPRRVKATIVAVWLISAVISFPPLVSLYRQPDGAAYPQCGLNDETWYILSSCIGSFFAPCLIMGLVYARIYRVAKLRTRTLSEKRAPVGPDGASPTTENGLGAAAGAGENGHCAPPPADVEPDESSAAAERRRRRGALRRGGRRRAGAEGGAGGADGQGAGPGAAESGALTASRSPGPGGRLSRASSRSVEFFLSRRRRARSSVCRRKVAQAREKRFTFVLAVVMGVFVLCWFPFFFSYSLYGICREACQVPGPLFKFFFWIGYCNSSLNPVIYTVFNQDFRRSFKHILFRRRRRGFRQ
T1 sequence (P18089 whole entry): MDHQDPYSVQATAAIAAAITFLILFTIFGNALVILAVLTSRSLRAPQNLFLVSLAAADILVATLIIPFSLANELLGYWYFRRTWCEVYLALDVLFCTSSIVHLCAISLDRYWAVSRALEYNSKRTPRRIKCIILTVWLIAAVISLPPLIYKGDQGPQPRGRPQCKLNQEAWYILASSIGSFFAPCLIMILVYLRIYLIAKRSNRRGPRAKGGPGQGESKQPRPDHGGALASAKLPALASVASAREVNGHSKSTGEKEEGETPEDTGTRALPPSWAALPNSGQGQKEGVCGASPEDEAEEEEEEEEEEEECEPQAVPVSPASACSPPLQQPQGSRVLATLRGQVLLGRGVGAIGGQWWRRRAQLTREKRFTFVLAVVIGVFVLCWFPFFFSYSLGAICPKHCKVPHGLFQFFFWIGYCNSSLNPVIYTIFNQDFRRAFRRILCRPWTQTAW

D(2) dopamine receptor = D(2) dopamine receptor (Rattus norvegicus, UniProt P61169); experiment: Displacement of [3H]spiperone from dopamine D2 receptor of rat striatal membranes; format: cell membranes, Membrane
How it was run: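 Rat striatal membranes (0.3–1.0 mg protein/mL) were incubated with 0.1 nM [3H]spiperone in Tris-HCl buffer (pH 7.1) containing 120 mmol/L NaCl, 5 mmol/L KCl, 1 mmol/L CaCl2, 1 mmol/L MgCl2 and 0.1% ascorbic acid, at 37 °C for 15 min. Bound ligand was separated by filtration with three ice-cold washes. Nonspecific binding was defined with 1 mmol/L (+)-butaclamol. IC50 (50% inhibition of binding) came from 5–10 concentrations, each in triplicate.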

[2] = Inhibition of hydroxytryptamine 1D receptor

Chain of D(2) dopamine receptor (P61169 whole entry): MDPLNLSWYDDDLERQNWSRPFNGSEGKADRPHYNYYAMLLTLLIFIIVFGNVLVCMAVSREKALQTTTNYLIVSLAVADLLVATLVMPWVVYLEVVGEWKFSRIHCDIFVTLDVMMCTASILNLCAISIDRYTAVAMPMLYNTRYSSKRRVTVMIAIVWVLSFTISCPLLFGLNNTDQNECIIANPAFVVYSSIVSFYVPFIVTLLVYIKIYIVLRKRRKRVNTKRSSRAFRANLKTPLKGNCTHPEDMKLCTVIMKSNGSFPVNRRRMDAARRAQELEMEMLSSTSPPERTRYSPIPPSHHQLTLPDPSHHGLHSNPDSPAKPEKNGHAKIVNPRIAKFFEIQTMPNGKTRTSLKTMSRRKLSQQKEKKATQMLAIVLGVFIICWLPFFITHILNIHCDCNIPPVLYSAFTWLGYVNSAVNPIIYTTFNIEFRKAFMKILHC

For `O=C1c2ccccc2S(=O)(=O)N1CCCCN1CCN(c2ncccn2)CC1` [IPSAPIRONE], which IC50 [1] is on record?
Its IC50 is 1000 nM.

And the IC50 (D(2) dopamine receptor)?
Its IC50 is 2900 nM.

And the IC50 [2]?
The IC50 was 3000 nM.
